Drawing on ChEMBL document CHEMBL3804810, “A structural insight into the P1S1 binding mode of diaminoethylphosphonic and phosphinic acids, selective inhibitors of alanine aminopeptidases” (Eur J Med Chem, 2016), this text covers Ki and inhibition for 27 compounds.

The source made the active and inactive calls. The rule behind the calls is not given here.

In assay [1] the target is T1, Cytosol aminopeptidase (Sus scrofa, UniProt P28839).
T1 sequence (P28839 whole entry): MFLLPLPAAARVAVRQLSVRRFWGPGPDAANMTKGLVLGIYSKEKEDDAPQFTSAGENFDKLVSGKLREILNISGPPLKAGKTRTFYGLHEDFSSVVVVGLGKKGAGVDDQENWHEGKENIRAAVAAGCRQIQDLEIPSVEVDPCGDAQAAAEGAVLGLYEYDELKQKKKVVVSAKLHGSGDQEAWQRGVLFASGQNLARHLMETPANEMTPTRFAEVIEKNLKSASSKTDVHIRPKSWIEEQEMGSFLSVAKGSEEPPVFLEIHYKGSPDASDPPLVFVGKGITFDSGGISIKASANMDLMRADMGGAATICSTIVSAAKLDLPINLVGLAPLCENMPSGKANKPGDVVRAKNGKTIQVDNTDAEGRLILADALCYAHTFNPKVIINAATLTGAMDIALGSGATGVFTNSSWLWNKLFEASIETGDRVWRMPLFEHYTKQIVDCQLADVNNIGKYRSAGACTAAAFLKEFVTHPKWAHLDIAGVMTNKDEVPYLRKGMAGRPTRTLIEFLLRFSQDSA
The experiment in a line: Inhibition of porcine kidney leucine aminopeptidase M17 using Leu-AMC as substrate preincubated for 30 to 60 mins followed by substrate addition measured for 15 mins by spectrofluorimetric analysis. Put shortly: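 Inhibitor concentrations were tested up to 800 μM against the porcine kidney enzyme. Values are reported as inhibition constants (Ki).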

The target in assay [2] is T1, Cytosol aminopeptidase. The assay can be described thus: Inhibition of porcine kidney leucine aminopeptidase M17 using L-leucine p-nitro-anilide as substrate by spectrophotometric analysis.
The target of assay [3] is T2, Cytosol aminopeptidase (Sus scrofa) (UniProt P28839).
T2 sequence (whole entry): T1 sequence (P28839 whole entry)
The experiment in a line: Inhibition of porcine kidney leucine aminopeptidase M17 using Leu-AMC as substrate up to 0.8 mM preincubated for 30 to 60 mins followed by substrate addition measured for 15 mins by spectrofluorimetric analysis.

Assay [4] in a line: Inhibition of recombinant Neisseria meningitidis N-terminal His6-tagged alanyl aminopeptidase M1 expressed in Escherichia coli BL21 cells using Ala-AMC as substrate preincubated for 30 to 60 mins followed by substrate addition measured for 15 mins by spectrofluorimetric analysis.

Usually Ki stands for a measure of affinity in units of concentration, obtained from inhibition or displacement. For the compound `NCCNCC(N)P(=O)(O)O` (stereo not drawn), the affinity at Cytosol aminopeptidase [1], expressed as Ki, was 289 µM. On Cytosol aminopeptidase [2], `CC(NCC(N)P(=O)(O)O)c1ccccc1` (stereo not drawn) had a Ki of 600 µM. Regarding `NC(CNCC1CCCO1)P(=O)(O)O` (stereo not drawn), the affinity on Cytosol aminopeptidase [1] corresponds to a Ki of 69.1 µM. For the compound `NC(CN1CCOCC1)P(=O)(O)O` (stereo not drawn), the inhibition result in assay [3] was “inactive”. For `NCc1ccc(CNCC(N)P(=O)(O)O)cc1` (stereo not drawn), the affinity at Cytosol aminopeptidase [1] corresponds to a Ki of 26.5 µM. For the compound `NC(CN1CCCCC1)P(=O)(O)O` (stereo not drawn), the affinity on Cytosol aminopeptidase [2], expressed as Ki, was 1410 µM. `COc1ccc(CCNCC(N)P(=O)(O)CC(Cc2ccccc2)C(=O)O)cc1` (stereo not drawn) yielded a Ki at Cytosol aminopeptidase [1] of 21.1 µM. Still for that read-out and setting: as for `COc1ccc(CCNCC(N)P(=O)(O)O)cc1` (stereo not drawn), the figure is 19.5 µM.

Regarding `COc1ccc(CNCC(N)P(=O)(O)O)cc1` (stereo not drawn), at Cytosol aminopeptidase [1], the Ki turned out to be 26.2 µM. `NCC(N)P(=O)(O)O` (stereo not drawn): the Ki in assay [4] is 0.589 µM.

Turning to `CC(C)(C)c1ccc(CNCC(N)P(=O)(O)O)cc1` (stereo not drawn), affinity on Cytosol aminopeptidase [1] was put at a Ki of 71.1 µM. `CN(C)CCNCC(N)P(=O)(O)O` (stereo not drawn): the Ki at Cytosol aminopeptidase [1] came out at 72.6 µM; in assay [4] it was 26 µM. As to `CC(C)CNCC(N)P(=O)(O)CC(Cc1ccccc1)C(=O)O` (stereo not drawn), the affinity on Cytosol aminopeptidase [1], expressed as Ki, was 15.2 µM.

`NC1CCCCC1NCC(N)P(=O)(O)O` (stereo not drawn) returned a Ki at Cytosol aminopeptidase [1] of 240 µM. As for `NC(CNC1CCCCCC1)P(=O)(O)CC(Cc1ccccc1)C(=O)O` (stereo not drawn), at Cytosol aminopeptidase [1], the Ki was found to be 23.8 µM. The same measure, in the same setting: as for `NC(CNC1CCCCCC1)P(=O)(O)O` (stereo not drawn), the figure is 20.8 µM. On the same count and under the same terms, as for `Nc1ccc(CNCC(N)P(=O)(O)O)cc1` (stereo not drawn), the figure is 7.02 µM; as for `CCCNCC(N)P(=O)(O)CC(Cc1ccccc1)C(=O)O` (stereo not drawn), 21 µM. Regarding `CCCCCCNCC(N)P(=O)(O)O` (stereo not drawn), at Cytosol aminopeptidase [1], the Ki amounted to 119 µM.

At Cytosol aminopeptidase [1], `NC(CNCC1CCNCC1)P(=O)(O)O` (stereo not drawn) had an inhibitory constant (Ki) of 68.4 µM. As for `NC(CNC1CCCCC1)P(=O)(O)CC(Cc1ccccc1)C(=O)O` (stereo not drawn), the Ki at Cytosol aminopeptidase [1] was 28.3 µM. On the same count and under the same terms, as for `NCC(N)P(=O)(O)CC(Cc1ccccc1)C(=O)O` (stereo not drawn), the figure is 64.4 µM. Consider `CNCC(N)P(=O)(O)O` (stereo not drawn), for which the Ki in assay [4] was found to be 29.6 µM. `NC(CNCCN1CCNCC1)P(=O)(O)O` (stereo not drawn) displayed a Ki on Cytosol aminopeptidase [1] of 55.8 µM. The same measure, in the same setting: the value for `NC(CCC1CCCCC1)P(=O)(O)O` (stereo not drawn) was 0.21 µM. As to `NC(CNCc1ccccc1)P(=O)(O)O` (stereo not drawn), the affinity on Cytosol aminopeptidase [2] corresponds to a Ki of 350 µM. Consider `NC(CNCCc1ccccc1)P(=O)(O)O` (stereo not drawn), for which, at Cytosol aminopeptidase [1], the Ki is 108 µM.
